The test system of one test is HCT-116. In words: Cytotoxicity against human HCT116 cells after 72 hrs by phosphatase assay. Type of test: functional, cell-based. To be noted: HCT-116, 72 h. A digest of the protocol:
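Cells diluted to 30,000 cells/mL in DMEM with 10% FBS and seeded into 96-well plates (100 μL per well), then grown 24 h at 37 °C under 5% CO2. Test agents were made as 1 mM DMSO stocks with 10-fold serial dilutions and tested at six concentrations over 0–1,000 nM or 0–10,000 nM, in duplicate, for 72 h. Acid phosphatase read-out: substrate in 0.1 M NaOAc pH 5.5 with 0.1% Triton X-100, 15 min at 37 °C, stopped with NaOH, A405.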

The next test relates to HCT-116/VM46. The experiment in a line: Cytotoxicity against vinblastine-resistant human HCT116/VM46 cells after 72 hrs by phosphatase assay. Type of test: functional, cell-based. To be noted: HCT-116/VM46, 72 h. A digest of the protocol: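 Cells diluted to 30,000 cells/mL in DMEM with 10% FBS and seeded into 96-well plates (100 μL per well), then grown 24 h at 37 °C under 5% CO2. Test agents were made as 1 mM DMSO stocks with 10-fold serial dilutions and tested at six concentrations over 0–1,000 nM or 0–10,000 nM, in duplicate, for 72 h. Acid phosphatase read-out: substrate in 0.1 M NaOAc pH 5.5 with 0.1% Triton X-100, 15 min at 37 °C, stopped with NaOH, A405. IC50 is the mean of 4–16 determinations.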

Consider `CC[C@]1(NC(C)=O)C[C@H]2CN(CCc3c([nH]c4ccccc34)[C@@](C(=O)OC)(c3cc4c(cc3OC)N(C)[C@H]3[C@@](O)(C(=O)OC)[C@H](OC(C)=O)[C@]5(CC)C=CCN6CC[C@]43[C@@H]65)C2)C1`, for which it took 90 nM to reach half-maximal inhibition with HCT-116 (IC50). This lies in the double-digit nanomolar range.

In the case of `CC[C@]1(OC(=O)N(C)C)C[C@H]2CN(CCc3c([nH]c4ccccc34)[C@@](C(=O)OC)(c3cc4c(cc3OC)N(C)[C@H]3[C@@](O)(C(=O)OC)[C@H](OC(C)=O)[C@]5(CC)C=CCN6CC[C@]43[C@@H]65)C2)C1`, the IC50 (usually the concentration at which inhibition is half-maximal) was 9100 nM with HCT-116/VM46 and 4700 nM with HCT-116.

Regarding `CC[C@]1(NC(=O)NCc2ccco2)C[C@H]2CN(CCc3c([nH]c4ccccc34)[C@@](C(=O)OC)(c3cc4c(cc3OC)N(C)[C@H]3[C@@](O)(C(=O)OC)[C@H](OC(C)=O)[C@]5(CC)C=CCN6CC[C@]43[C@@H]65)C2)C1`, the IC50 with HCT-116/VM46 amounted to 530 nM; in the test with HCT-116, 5.1 nM.

In the case of `CC[C@]1(NC(=S)N(C)C)C[C@H]2CN(CCc3c([nH]c4ccccc34)[C@@](C(=O)OC)(c3cc4c(cc3OC)N(C)[C@H]3[C@@](O)(C(=O)OC)[C@H](OC(C)=O)[C@]5(CC)C=CCN6CC[C@]43[C@@H]65)C2)C1`, the IC50 turned out to be 250 nM in the test with HCT-116/VM46 and 8.7 nM with HCT-116. In the test with HCT-116, `CC[C@]1(N=[N+]=[N-])C[C@H]2CN(CCc3c([nH]c4ccccc34)[C@@](C(=O)OC)(c3cc4c(cc3OC)N(C)[C@H]3[C@@](O)(C(=O)OC)[C@H](OC(C)=O)[C@]5(CC)C=CCN6CC[C@]43[C@@H]65)C2)C1` returned an IC50 of 690 nM. Same read-out and setting: next, `CC[C@]1(NC=O)C[C@H]2CN(CCc3c([nH]c4ccccc34)[C@@](C(=O)OC)(c3cc4c(cc3OC)N(C)[C@H]3[C@@](O)(C(=O)OC)[C@H](OC(C)=O)[C@]5(CC)C=CCN6CC[C@]43[C@@H]65)C2)C1`: 85 nM. Take `CC[C@]1(NC(=O)Nc2ccc(Cl)cc2)C[C@H]2CN(CCc3c([nH]c4ccccc34)[C@@](C(=O)OC)(c3cc4c(cc3OC)N(C)[C@H]3[C@@](O)(C(=O)OC)[C@H](OC(C)=O)[C@]5(CC)C=CCN6CC[C@]43[C@@H]65)C2)C1`: the IC50 was 590 nM in the test with HCT-116/VM46 and 6.7 nM with HCT-116.

In turn, `CC[C@]1(N=C=S)C[C@H]2CN(CCc3c([nH]c4ccccc34)[C@@](C(=O)OC)(c3cc4c(cc3OC)N(C)[C@H]3[C@@](O)(C(=O)OC)[C@H](OC(C)=O)[C@]5(CC)C=CCN6CC[C@]43[C@@H]65)C2)C1` came in with an IC50 in the test on HCT-116 of 530 nM. Regarding `CC[C@]1(NC(=O)NCc2ccccn2)C[C@H]2CN(CCc3c([nH]c4ccccc34)[C@@](C(=O)OC)(c3cc4c(cc3OC)N(C)[C@H]3[C@@](O)(C(=O)OC)[C@H](OC(C)=O)[C@]5(CC)C=CCN6CC[C@]43[C@@H]65)C2)C1`, the results for the concentration for half-maximal inhibition (IC50) with HCT-116/VM46 and in the test on HCT-116 were 670 nM and 5.6 nM, respectively. For `CC[C@]12C=CCN3CC[C@@]4(c5cc([C@@]6(C(=O)OC)C[C@@H]7CN(CCc8c6[nH]c6ccccc86)C[C@@](CC)(N(C)C)C7)c(OC)cc5N(C)[C@H]4[C@@](O)(C(=O)OC)[C@@H]1OC(C)=O)[C@@H]32`, in that order: greater than 10000 nM and 980 nM. For `CC[C@]1(NC)C[C@H]2CN(CCc3c([nH]c4ccccc34)[C@@](C(=O)OC)(c3cc4c(cc3OC)N(C)[C@H]3[C@@](O)(C(=O)OC)[C@H](OC(C)=O)[C@]5(CC)C=CCN6CC[C@]43[C@@H]65)C2)C1` the same measures were 8500 nM and 60 nM. `CC[C@]1(SC#N)C[C@H]2CN(CCc3c([nH]c4ccccc34)[C@@](C(=O)OC)(c3cc4c(cc3OC)N(C)[C@H]3[C@@](O)(C(=O)OC)[C@H](OC(C)=O)[C@]5(CC)C=CCN6CC[C@]43[C@@H]65)C2)C1`: the IC50 in the test on HCT-116 worked out at 550 nM.

With `CC[C@]1(NC(=O)Nc2ccc(F)cc2)C[C@H]2CN(CCc3c([nH]c4ccccc34)[C@@](C(=O)OC)(c3cc4c(cc3OC)N(C)[C@H]3[C@@](O)(C(=O)OC)[C@H](OC(C)=O)[C@]5(CC)C=CCN6CC[C@]43[C@@H]65)C2)C1`, the results for the IC50 in the test on HCT-116/VM46 and in the test on HCT-116 were 400 nM and 3.9 nM, respectively. For `CC[C@]1(NC(=O)NCc2ccccc2)C[C@H]2CN(CCc3c([nH]c4ccccc34)[C@@](C(=O)OC)(c3cc4c(cc3OC)N(C)[C@H]3[C@@](O)(C(=O)OC)[C@H](OC(C)=O)[C@]5(CC)C=CCN6CC[C@]43[C@@H]65)C2)C1`, in that order: 740 nM and 7.3 nM. Compound `CC[C@]1(NC(=O)Oc2ccc([N+](=O)[O-])cc2)C[C@H]2CN(CCc3c([nH]c4ccccc34)[C@@](C(=O)OC)(c3cc4c(cc3OC)N(C)[C@H]3[C@@](O)(C(=O)OC)[C@H](OC(C)=O)[C@]5(CC)C=CCN6CC[C@]43[C@@H]65)C2)C1` registered an IC50 in the test on HCT-116 of 55 nM. With `CC[C@]1(NC(=S)NCCc2ccc(F)cc2)C[C@H]2CN(CCc3c([nH]c4ccccc34)[C@@](C(=O)OC)(c3cc4c(cc3OC)N(C)[C@H]3[C@@](O)(C(=O)OC)[C@H](OC(C)=O)[C@]5(CC)C=CCN6CC[C@]43[C@@H]65)C2)C1`, the IC50 in the test with HCT-116/VM46 is 750 nM; in the test on HCT-116, 60 nM.

Regarding `CC[C@]1(N)C[C@H]2CN(CCc3c([nH]c4ccccc34)[C@@](C(=O)OC)(c3cc4c(cc3OC)N(C)[C@H]3[C@@](O)(C(=O)OC)[C@H](OC(C)=O)[C@]5(CC)C=CCN6CC[C@]43[C@@H]65)C2)C1`, the IC50 is greater than 10000 nM with HCT-116/VM46 and 600 nM with HCT-116.

As for `CC[C@]1(NC(=O)Nc2ccc(OC)cc2)C[C@H]2CN(CCc3c([nH]c4ccccc34)[C@@](C(=O)OC)(c3cc4c(cc3OC)N(C)[C@H]3[C@@](O)(C(=O)OC)[C@H](OC(C)=O)[C@]5(CC)C=CCN6CC[C@]43[C@@H]65)C2)C1`, the IC50 stood at 230 nM in the test on HCT-116/VM46 and 2 nM in the test on HCT-116.

On to `CC[C@]1(NC(=O)NCCO)C[C@H]2CN(CCc3c([nH]c4ccccc34)[C@@](C(=O)OC)(c3cc4c(cc3OC)N(C)[C@H]3[C@@](O)(C(=O)OC)[C@H](OC(C)=O)[C@]5(CC)C=CCN6CC[C@]43[C@@H]65)C2)C1`, for which the IC50 was greater than 1000 nM in the test with HCT-116/VM46 and 8.8 nM in the test on HCT-116. For `CC[C@]1(NC(=O)Nc2ccccc2)C[C@H]2CN(CCc3c([nH]c4ccccc34)[C@@](C(=O)OC)(c3cc4c(cc3OC)N(C)[C@H]3[C@@](O)(C(=O)OC)[C@H](OC(C)=O)[C@]5(CC)C=CCN6CC[C@]43[C@@H]65)C2)C1`, in that order: 390 nM and 5.1 nM.

In the case of `CCCCNC(=O)N[C@@]1(CC)C[C@H]2CN(CCc3c([nH]c4ccccc34)[C@@](C(=O)OC)(c3cc4c(cc3OC)N(C)[C@H]3[C@@](O)(C(=O)OC)[C@H](OC(C)=O)[C@]5(CC)C=CCN6CC[C@]43[C@@H]65)C2)C1`, the IC50 is 270 nM with HCT-116/VM46 and 4.6 nM in the test on HCT-116. Regarding `CC[C@]1(NC(=O)Nc2ccc(C)cc2)C[C@H]2CN(CCc3c([nH]c4ccccc34)[C@@](C(=O)OC)(c3cc4c(cc3OC)N(C)[C@H]3[C@@](O)(C(=O)OC)[C@H](OC(C)=O)[C@]5(CC)C=CCN6CC[C@]43[C@@H]65)C2)C1`, the IC50 was 330 nM in the test on HCT-116/VM46 and 4.8 nM with HCT-116.

As for `CC[C@]1(NC(=O)NC(C)(C)C)C[C@H]2CN(CCc3c([nH]c4ccccc34)[C@@](C(=O)OC)(c3cc4c(cc3OC)N(C)[C@H]3[C@@](O)(C(=O)OC)[C@H](OC(C)=O)[C@]5(CC)C=CCN6CC[C@]43[C@@H]65)C2)C1`, the concentration for half-maximal inhibition (IC50) was determined as 670 nM in the test with HCT-116/VM46 and 20 nM with HCT-116. Consider `CC[C@]1(NC(=O)NCCc2ccccc2)C[C@H]2CN(CCc3c([nH]c4ccccc34)[C@@](C(=O)OC)(c3cc4c(cc3OC)N(C)[C@H]3[C@@](O)(C(=O)OC)[C@H](OC(C)=O)[C@]5(CC)C=CCN6CC[C@]43[C@@H]65)C2)C1`, for which the figures for the IC50 in the test on HCT-116/VM46 and with HCT-116 were 590 nM and 6.3 nM, respectively. For `CC[C@]1(NC(=O)N2CCOCC2)C[C@H]2CN(CCc3c([nH]c4ccccc34)[C@@](C(=O)OC)(c3cc4c(cc3OC)N(C)[C@H]3[C@@](O)(C(=O)OC)[C@H](OC(C)=O)[C@]5(CC)C=CCN6CC[C@]43[C@@H]65)C2)C1`, in that order: 360 nM and 4.5 nM. For the compound `CC[C@]1(NC(=O)Nc2ccc(C(F)(F)F)cc2)C[C@H]2CN(CCc3c([nH]c4ccccc34)[C@@](C(=O)OC)(c3cc4c(cc3OC)N(C)[C@H]3[C@@](O)(C(=O)OC)[C@H](OC(C)=O)[C@]5(CC)C=CCN6CC[C@]43[C@@H]65)C2)C1`, the IC50 was determined as 610 nM in the test on HCT-116/VM46 and 7.1 nM with HCT-116. For the compound `CC[C@]1(NC(=O)NC2CCCCC2)C[C@H]2CN(CCc3c([nH]c4ccccc34)[C@@](C(=O)OC)(c3cc4c(cc3OC)N(C)[C@H]3[C@@](O)(C(=O)OC)[C@H](OC(C)=O)[C@]5(CC)C=CCN6CC[C@]43[C@@H]65)C2)C1`, the IC50 with HCT-116/VM46 worked out at 450 nM; in the test with HCT-116, 5.4 nM. `CC[C@@H]1C[C@H]2CN(CCc3c([nH]c4ccccc34)[C@@](C(=O)OC)(c3cc4c(cc3OC)N(C)[C@H]3[C@@](O)(C(=O)OC)[C@H](OC(C)=O)[C@]5(CC)C=CCN6CC[C@]43[C@@H]65)C2)C1` [ROSEAMINE]: in the test on HCT-116, the IC50 came out at 60 nM. Same read-out and setting: next, `CC[C@]1(NC(=O)OC)C[C@H]2CN(CCc3c([nH]c4ccccc34)[C@@](C(=O)OC)(c3cc4c(cc3OC)N(C)[C@H]3[C@@](O)(C(=O)OC)[C@H](OC(C)=O)[C@]5(CC)C=CCN6CC[C@]43[C@@H]65)C2)C1`: 75 nM.

Source of the values: ChEMBL document CHEMBL2311295 (J Med Chem, 2013).
